In ChEMBL document CHEMBL4257484, “Membrane-active antimicrobial poly(amino-modified alkyl) β-cyclodextrins synthesized via click reactions” (Medchemcomm, 2018):
≈ marks a conversion by molar mass, not a printed value.

Assays:
Staphylococcus aureus [1] = assay: Induction of membrane disruption in methicillin-sensitive Staphylococcus aureus FDA 209P assessed as increase in K+ efflux after 30 mins; assay type: functional; conditions: 0.5 h, read-out: ED50 (the source's name)
Summary of the method: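 S. aureus washed twice and suspended at 2 × 10^9 cells per cm3 in 100 mM choline chloride/50 mM Mops-Tris, pH 7.2, then exposed to compound at 37 °C for 30 min. Released K+ was measured in the centrifuged supernatant with a K+-selective electrode. Melittin (10 µM) defined 100% efflux, and ED50 is the concentration giving 50% efflux.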

Staphylococcus aureus [2] = assay: Antibacterial activity against Staphylococcus aureus FDA 209P assessed as decrease in cell viability after 30 mins by colony counting method; assay type: functional; conditions: 0.5 h
Summary of the method: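 S. aureus washed twice and suspended at 2 × 10^9 cells per cm3 in 100 mM choline chloride/50 mM Mops-Tris, pH 7.2. Exposed to CD at 37 °C for 30 min. An aliquot was diluted in physiological saline, plated on polypeptone/yeast extract/NaCl agar and incubated overnight at 37 °C. Viability was taken from colony counts; LC50 is the concentration giving 50% viability.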

Staphylococcus aureus [3] = assay: Induction of membrane disruption in methicillin-sensitive Staphylococcus aureus FDA 209P assessed as increase in K+ efflux at 10 uM after 30 mins relative to control; assay type: functional
Summary of the method: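 S. aureus suspension (2 × 10^9 cells per cm3, 100 mM choline chloride/50 mM Mops-Tris, pH 7.2) treated with CD at 37 °C for 30 min, then centrifuged. K+ released into the supernatant was read with a K+-selective electrode. Efflux is expressed relative to 10 µM melittin, which sets 100%.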

Staphylococcus aureus [4] = assay: Antibacterial activity against methicillin-resistant Staphylococcus aureus MS29202 after 18 to 20 hrs by agar dilution method; assay type: functional
Summary of the method: (§1)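 Agar dilution per CLSI. Overnight broth cultures were diluted 100-fold, and one loopful (about 10^5 to 10^4 CFU) was spotted onto agar plates containing the CD. Growth was scored after 18–20 h at 37 °C. MIC values are in µM.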

[5] = Hemolytic activity in rabbit RBC at 10 uM after 20 mins relative to control; assay type: ADME, cell-based, Oryctolagus cuniculus, Erythrocyte; conditions: rabbit red blood cells (erythrocytes), read-out: Activity
Summary of the method: (§2)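 Rabbit erythrocytes suspended in 150 mM NaCl/10 mM Hepes-NaOH, pH 7.4, at 0.5% hematocrit (final) and incubated with compound at 37 °C. The table footnote gives 20 min; the methods section gives 30 min. Hemolysis was read as absorbance at 540 nm, with 50 µM lysolecithin defining 100% hemolysis.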

Streptococcus agalactiae = assay: Antibacterial activity against drug-resistant Streptococcus agalactiae B1 after 18 to 20 hrs by agar dilution method; assay type: functional; summary of the method: as §1
Enterococcus faecium = assay: Antibacterial activity against drug-resistant Enterococcus faecium MS29120 after 18 to 20 hrs by agar dilution method; assay type: functional; summary of the method: as §1
[6] = Hemolytic activity in rabbit RBC at 1 uM after 20 mins relative to control; assay type: ADME, cell-based, Oryctolagus cuniculus, Erythrocyte; conditions: rabbit red blood cells (erythrocytes), read-out: Activity; summary of the method: as §2
Bacillus subtilis = assay: Antibacterial activity against drug-sensitive Bacillus subtilis 168 after 20 hrs by liquid microdilution method; assay type: functional; conditions: subsp. subtilis str. 168, 20 h
Summary of the method: (§3)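 Two-fold serial dilutions of compound in Mueller–Hinton broth, inoculated with 1 × 10^4 cells and cultured at 37 °C for 20 h in microtiter wells.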

Pseudomonas aeruginosa = assay: Antibacterial activity against drug-sensitive Pseudomonas aeruginosa PAO1 after 20 hrs by liquid microdilution method; assay type: functional; conditions: PAO1, 20 h; summary of the method: as §3
Enterococcus faecalis [7] = assay: Antibacterial activity against vancomycin-resistant Enterococcus faecalis MS29016 after 18 to 20 hrs by agar dilution method; assay type: functional; summary of the method: as §1
Escherichia coli = assay: Antibacterial activity against drug-sensitive Escherichia coli K-12 W3110 after 20 hrs by liquid microdilution method; assay type: functional; conditions: K-12 substr. W3110, 20 h; summary of the method: as §3
[8] = Hemolytic activity in rabbit RBC at 2 uM after 20 mins relative to control; assay type: ADME, cell-based, Oryctolagus cuniculus, Erythrocyte; conditions: rabbit red blood cells (erythrocytes), read-out: Activity; summary of the method: as §2
[9] = Lipophilicity, log P of the compound; assay type: physicochemical; conditions: octanol/water
Salmonella typhimurium = assay: Antibacterial activity against drug-sensitive Salmonella typhimurium LT2 after 20 hrs by liquid microdilution method; assay type: functional, Salmonella enterica subsp. enterica serovar Typhimurium; conditions: Salmonella enterica, LT2, 20 h; summary of the method: as §3
[10] = Hemolytic activity in rabbit RBC at 20 uM after 20 mins relative to control; assay type: ADME, cell-based, Oryctolagus cuniculus, Erythrocyte; conditions: rabbit red blood cells (erythrocytes), read-out: Activity; summary of the method: as §2
[11] = Hemolytic activity in rabbit RBC at 5 uM after 20 mins relative to control; assay type: ADME, cell-based, Oryctolagus cuniculus, Erythrocyte; conditions: rabbit red blood cells (erythrocytes), read-out: Activity; summary of the method: as §2
Enterococcus faecalis [12] = assay: Antibacterial activity against drug-resistant Enterococcus faecalis MS29030 after 18 to 20 hrs by agar dilution method; assay type: functional; summary of the method: as §1
[13] = (§4) Hemolytic activity in rabbit RBC at 50 uM after 20 mins relative to control; assay type: ADME, cell-based, Oryctolagus cuniculus, Erythrocyte; conditions: rabbit red blood cells (erythrocytes), read-out: Activity; summary of the method: as §2
Staphylococcus aureus [14] = assay: Antibacterial activity against methicillin-sensitive Staphylococcus aureus FDA 209P after 20 hrs by liquid microdilution method; assay type: functional; summary of the method: as §3
Erythrocyte = assay: as §4; assay type: ADME, cell-based, Oryctolagus cuniculus; conditions: erythrocyte, 20 min, 50 µM; summary of the method: as §2

CC[C@H](C)[C@H](NC(=O)CN)C(=O)NCC(=O)N[C@@H](C)C(=O)N[C@H](C(=O)N[C@@H](CC(C)C)C(=O)N[C@@H](CCCCN)C(=O)N[C@H](C(=O)N[C@@H](CC(C)C)C(=O)N[C@H](C(=O)N[C@H](C(=O)NCC(=O)N[C@@H](CC(C)C)C(=O)N1CCC[C@H]1C(=O)N[C@@H](C)C(=O)N[C@@H](CC(C)C)C(=O)N[C@H](C(=O)N[C@@H](CO)C(=O)N[C@@H](Cc1c[nH]c2ccccc12)C(=O)N[C@H](C(=O)N[C@@H](CCCCN)C(=O)N[C@@H](CCCNC(=N)N)C(=O)N[C@@H](CCCCN)C(=O)N[C@@H](CCCNC(=N)N)C(=O)N[C@@H](CCC(N)=O)C(=O)N[C@@H](CCC(N)=O)C(N)=O)[C@@H](C)CC)[C@@H](C)CC)[C@@H](C)O)[C@@H](C)O)C(C)C)C(C)C [MELITTIN]
EC50 (Staphylococcus aureus [1]): 0.2 to 0.5 µM
LC50 (Staphylococcus aureus [2]): 0.2 to 0.5 µM
Activity (Staphylococcus aureus [3]): 100%

CCCCCNCc1cn(C[C@H]2O[C@@H]3O[C@H]4[C@H](O)[C@@H](O)[C@@H](O[C@H]5[C@H](O)[C@@H](O)[C@@H](O[C@H]6[C@H](O)[C@@H](O)[C@@H](O[C@H]7[C@H](O)[C@@H](O)[C@@H](O[C@H]8[C@H](O)[C@@H](O)[C@@H](O[C@H]9[C@H](O)[C@@H](O)[C@@H](O[C@H]2[C@H](O)[C@H]3O)O[C@@H]9Cn2cc(CNCCCCC)nn2)O[C@@H]8Cn2cc(CNCCCCC)nn2)O[C@@H]7Cn2cc(CNCCCCC)nn2)O[C@@H]6Cn2cc(CNCCCCC)nn2)O[C@@H]5Cn2cc(CNCCCCC)nn2)O[C@@H]4Cn2cc(CNCCCCC)nn2)nn1
MIC (Staphylococcus aureus [4]): 21 µM (≈ 45.9 µg/mL)
hemolysis at 20 min, 10 µM [5]: 0%
MIC (Streptococcus agalactiae): 3 µM (≈ 6.56 µg/mL)
EC50 (Staphylococcus aureus [1]): 20 µM
MIC (Enterococcus faecium): 21 µM (≈ 45.9 µg/mL)
LC50 (Staphylococcus aureus [2]): 20 µM
hemolysis at 20 min, 1 µM [6]: 0%
MIC (Bacillus subtilis): 1 µM (≈ 2.19 µg/mL)
MIC (Pseudomonas aeruginosa): > 43 µM
MIC (Enterococcus faecalis [7]): > 43 µM
MIC (Escherichia coli): 43 µM (≈ 94 µg/mL)
hemolysis at 20 min, 2 µM [8]: 0%
logP [9]: -0.48
MIC (Salmonella typhimurium): > 43 µM
hemolysis at 20 min, 20 µM [10]: 0%
hemolysis at 20 min, 5 µM [11]: 1%
MIC (Enterococcus faecalis [12]): > 43 µM
hemolysis at 20 min, 50 µM [13]: 1%
MIC (Staphylococcus aureus [14]): 3 to 5 µM (≈ 6.56 to 10.9 µg/mL)

CCCCCCCNCc1cn(C[C@H]2O[C@@H]3O[C@H]4[C@H](O)[C@@H](O)[C@@H](O[C@H]5[C@H](O)[C@@H](O)[C@@H](O[C@H]6[C@H](O)[C@@H](O)[C@@H](O[C@H]7[C@H](O)[C@@H](O)[C@@H](O[C@H]8[C@H](O)[C@@H](O)[C@@H](O[C@H]9[C@H](O)[C@@H](O)[C@@H](O[C@H]2[C@H](O)[C@H]3O)O[C@@H]9Cn2cc(CNCCCCCCC)nn2)O[C@@H]8Cn2cc(CNCCCCCCC)nn2)O[C@@H]7Cn2cc(CNCCCCCCC)nn2)O[C@@H]6Cn2cc(CNCCCCCCC)nn2)O[C@@H]5Cn2cc(CNCCCCCCC)nn2)O[C@@H]4Cn2cc(CNCCCCCCC)nn2)nn1
MIC (Staphylococcus aureus [4]): > 40 µM
hemolysis at 20 min, 10 µM [5]: 110%
MIC (Streptococcus agalactiae): > 40 µM
EC50 (Staphylococcus aureus [1]): 30 µM
MIC (Enterococcus faecium): > 40 µM
LC50 (Staphylococcus aureus [2]): 15 µM
hemolysis at 20 min, 1 µM [6]: 9%
MIC (Bacillus subtilis): 5 µM (≈ 11.9 µg/mL)
MIC (Pseudomonas aeruginosa): 40 µM (≈ 95.3 µg/mL)
MIC (Enterococcus faecalis [7]): > 40 µM
MIC (Escherichia coli): 20 µM (≈ 47.7 µg/mL)
hemolysis at 20 min, 2 µM [8]: 39%
logP [9]: 0.36
MIC (Salmonella typhimurium): 20 µM (≈ 47.7 µg/mL)
hemolysis at 20 min, 20 µM [10]: 116%
hemolysis at 20 min, 5 µM [11]: 85%
MIC (Enterococcus faecalis [12]): > 40 µM
Activity (Erythrocyte): 137%
MIC (Staphylococcus aureus [14]): 5 to 40 µM (≈ 11.9 to 95.3 µg/mL)
